From ChEMBL document CHEMBL1275586, “Phenotypic susceptibility to bevirimat in isolates from HIV-1-infected patients without prior exposure to bevirimat” (Antimicrob Agents Chemother, 2010)

Tests used:
Assay type in all cases: functional, MT2
[1] = system: Human immunodeficiency virus 1; test: Antiviral activity against antiretroviral-pretreated Human immunodeficiency virus 1 isolate 22 infected in human MT-2 cells by XTT assay relative to wild-type
Method in brief: (§1)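 Patient-derived Gag fragments were pooled as bacterial colonies to keep quasispecies diversity and ligated into the pXXLAI (HIV-1 LAI) backbone. Virus was made by transfecting 293T cells and harvesting supernatant 2 days later. MT-2 cells were infected at 37°C with an inoculum titrated to give an XTT signal-to-noise of 2.5–4.0. Cells were plated into drug dilutions, incubated 5 days at 37°C, and read by XTT absorbance (450−650 nm). EC50 was taken from percent cell death and expressed as fold change versus wild-type LAI.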

[2] = system: Human immunodeficiency virus 1; test: Antiviral activity against Human immunodeficiency virus 1 isolate 32 harboring Gag-SP1 V370I and N372G mutant gene infected in human MT-2 cells by XTT assay relative to wild-type
Method in brief: (§2)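 Patient Gag-protease (SfoI-XmaI) fragments were ligated into the pXXLAI backbone, with colonies pooled to keep quasispecies. Virus came from 293T transfection, harvested at 2 days. MT-2 infection at 37°C used an input giving XTT signal-to-noise of 2.5–4.0 (≈MOI 0.001). Cells at ≈17,000/well with drug dilutions, 5 days, 37°C; XTT 1 h, A450–650. EC50 from % cell death; fold change vs wild-type LAI.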

[3] = system: Human immunodeficiency virus 1; test: Antiviral activity against Human immunodeficiency virus 1 isolate 1 harboring Gag-SP-1 S368, V370 and deletion at T371 in Gag-SP-1 mutant infected in human MT-2 cells by XTT-assay relative to wild-type; method in brief: as §2
[4] = system: Human immunodeficiency virus 1; test: Antiviral activity against antiretroviral-pretreated PI-resistant Human immunodeficiency virus 1 isolate 7 infected in human MT-2 cells by XTT assay relative to wild-type; method in brief: as §1
[5] = system: Human immunodeficiency virus 1; test: Antiviral activity against Human immunodeficiency virus 1 isolate 6 harboring Gag-SP-1 S373 and A374 mutant infected in human MT-2 cells by XTT-assay relative to wild-type; method in brief: as §2
[6] = system: Human immunodeficiency virus 1; test: Antiviral activity against antiretroviral-pretreated PI-resistant Human immunodeficiency virus 1 isolate 26 harboring Gag-SP1 N372S, S373P and T375N mutant gene infected in human MT-2 cells by XTT assay relative to wild-type; method in brief: as §1
[7] = system: Human immunodeficiency virus 1; test: Antiviral activity against Human immunodeficiency virus 1 isolate 38 harboring Gag-SP1 V370A, N372S/G, S373P/T/Q/K, A374A/G/T/S, T375A and I376M mutant gene infected in human MT-2 cells by XTT assay relative to wild-type; method in brief: as §2
[8] = system: Human immunodeficiency virus 1; test: Antiviral activity against Human immunodeficiency virus 1 isolate 29 harboring Gag-capsid I138M, A146P, R286K and A326S mutant gene and protease L10F, I13V, V32I, M36L, S37N, M46I, I47V, I62V, L63P, A71I, I72V and V82A mutant gene infected in human MT-2 cells by XTT-assay relative to wild-type; method in brief: as §2
[9] = system: Human immunodeficiency virus 1; test: Antiviral activity against antiretroviral-pretreated PI-resistant Human immunodeficiency virus 1 isolate 24 harboring Gag-capsid V362I mutant gene, Gag-SP-1 V370A, N372T and T375A mutant gene and deletion at T371 in Gag-SP-1 infected in human MT-2 cells by XTT assay relative to wild-type; method in brief: as §1

Q: Which “fold change (FC)” value [1] does the source give for `C=C(C)[C@@H]1CC[C@]2(C(=O)O)CC[C@]3(C)[C@H](CC[C@@H]4[C@@]5(C)CC[C@H](OC(=O)CC(C)(C)C(=O)O)C(C)(C)[C@@H]5CC[C@]43C)[C@@H]12` [BEVIRIMAT] here?
A: 0.7

Q: What about the “fold change (FC)” value [2] of the same compound?
A: 0.9

Q: What about the “fold change (FC)” value [3] of the same compound?
A: 0.6

Q: What about the “fold change (FC)” value [4] of the same compound?
A: 1

Q: What about the “fold change (FC)” value [5] of the same compound?
A: >100

Q: What about the “fold change (FC)” value [6] of the same compound?
A: 1.3

Q: And the “fold change (FC)” value [7]?
A: >100

Q: What about the “fold change (FC)” value [8] of the same compound?
A: >100

Q: What about the “fold change (FC)” value [9] of the same compound?
A: >100
